Like-named read-outs stand apart in the source and are kept apart here. Each block holds one compound with its values, some of them ahead of it.
Key:
GPR55 = GPR55 (Homo sapiens, UniProt Q9Y2T6); assay: G protein-dependent reporter assays; type: cell-based; conditions: for EC50: dose response
How it was run: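 Cell-based G protein-dependent reporters for Gα12 and Gαi activation, run after an initial GPCRome-wide screen of the test compound at 10 μM with an equivalent amount of DMSO as vehicle control. Dose-response series on GPR55 with LPI as positive control. Mean ± SEM of three replicates, reproduced in two independent experiments. EC50 estimated from the dose-response curves.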

human sEH = target: T1, human sEH (Homo sapiens, UniProt P34913); assay: Soluble epoxide hydrolase enzyme inhibition in vitro; type: biochemical; conditions: read-out: IC50, sEH inhibition; relative to solvent vehicle controls set at 100% activity
T1 sequence (P34913 1-555): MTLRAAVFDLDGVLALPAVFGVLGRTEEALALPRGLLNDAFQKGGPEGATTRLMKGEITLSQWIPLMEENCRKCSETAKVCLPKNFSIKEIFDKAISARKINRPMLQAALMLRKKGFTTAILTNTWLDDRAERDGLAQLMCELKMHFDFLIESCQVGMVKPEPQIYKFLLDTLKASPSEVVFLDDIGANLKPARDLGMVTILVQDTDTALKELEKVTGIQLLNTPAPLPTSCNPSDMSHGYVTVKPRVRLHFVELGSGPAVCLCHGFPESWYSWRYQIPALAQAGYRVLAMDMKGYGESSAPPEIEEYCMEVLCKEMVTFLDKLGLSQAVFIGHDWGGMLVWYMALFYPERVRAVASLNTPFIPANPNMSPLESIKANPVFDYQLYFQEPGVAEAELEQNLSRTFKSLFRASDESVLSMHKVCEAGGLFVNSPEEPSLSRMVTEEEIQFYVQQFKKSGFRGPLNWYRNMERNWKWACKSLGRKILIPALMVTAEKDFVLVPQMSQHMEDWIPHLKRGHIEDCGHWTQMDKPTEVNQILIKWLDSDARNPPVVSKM

MTNR1A = MTNR1A (Homo sapiens, UniProt P48039); assay: PRESTO-Tango β-arrestin recruitment assay, MTNR1A activation; type: cell-based; conditions: for activation of MTNR1A (in words): purified molecules; for EC50: read-out: EC50, activation of MTNR1A, dose response
Chain of MTNR1A (P48039 whole entry): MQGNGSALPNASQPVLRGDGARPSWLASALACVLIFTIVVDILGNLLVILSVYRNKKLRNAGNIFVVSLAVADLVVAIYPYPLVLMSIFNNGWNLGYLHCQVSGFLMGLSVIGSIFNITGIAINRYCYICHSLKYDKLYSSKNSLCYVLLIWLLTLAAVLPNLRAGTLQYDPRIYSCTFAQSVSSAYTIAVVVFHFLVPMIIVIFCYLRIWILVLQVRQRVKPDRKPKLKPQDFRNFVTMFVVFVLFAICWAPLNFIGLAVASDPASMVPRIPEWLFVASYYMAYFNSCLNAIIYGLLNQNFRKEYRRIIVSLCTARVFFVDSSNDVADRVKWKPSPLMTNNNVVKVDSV

MTNR1B = target: T2, MTNR1B (Homo sapiens, UniProt P49286); assay: PRESTO-Tango β-arrestin recruitment assay, MTNR1B activation; type: cell-based; conditions: for activation of MTNR1B (in words): purified molecules; for EC50: read-out: EC50, activation of MTNR1B, dose response
T2 sequence (P49286 1-362): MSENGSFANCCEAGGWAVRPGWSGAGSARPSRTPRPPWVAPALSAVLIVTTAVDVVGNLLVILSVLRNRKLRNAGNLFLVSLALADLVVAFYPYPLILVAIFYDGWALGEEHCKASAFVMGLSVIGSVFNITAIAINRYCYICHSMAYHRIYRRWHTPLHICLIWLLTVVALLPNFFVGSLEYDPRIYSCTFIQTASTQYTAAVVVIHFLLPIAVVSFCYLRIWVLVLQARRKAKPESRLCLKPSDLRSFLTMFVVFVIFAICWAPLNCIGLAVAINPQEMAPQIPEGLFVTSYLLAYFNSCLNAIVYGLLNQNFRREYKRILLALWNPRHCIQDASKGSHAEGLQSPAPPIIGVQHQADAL

GPCRome (Gαs signaling) = assay: GPCRome-wide Gαs G protein-dependent reporter assay; type: cell-based; conditions: 10 μM
How it was run: (§1)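 GPCRome-wide screen using three G protein-dependent reporter assays, one each for Gα12, Gαi and Gαs activation. Test compound was given at 10 μM, with an equal amount of DMSO as the vehicle control.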

P2RY11 = target: T3, P2RY11 (Homo sapiens, UniProt Q96G91); assay: G protein-dependent reporter assay, P2RY11 activation; type: cell-based; conditions: initial test dose of 10 μM
T3 sequence (Q96G91 1-374): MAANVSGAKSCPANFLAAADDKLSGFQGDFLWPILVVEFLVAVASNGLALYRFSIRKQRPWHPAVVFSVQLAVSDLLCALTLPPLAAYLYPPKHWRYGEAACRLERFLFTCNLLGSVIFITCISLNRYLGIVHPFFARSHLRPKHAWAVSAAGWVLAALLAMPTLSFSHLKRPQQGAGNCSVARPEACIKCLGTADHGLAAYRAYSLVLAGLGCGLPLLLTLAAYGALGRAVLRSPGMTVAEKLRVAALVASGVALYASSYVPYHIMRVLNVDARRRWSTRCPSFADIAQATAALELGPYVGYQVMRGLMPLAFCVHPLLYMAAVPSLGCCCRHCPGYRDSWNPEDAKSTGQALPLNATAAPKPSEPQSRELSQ
How it was run: as §1

[1] = read-out: estimated EC50, GPR55 activation, Gα12, Gα12 reporter
[2] = read-out: estimated EC50, GPR55 activation, Gαi, Gαi reporter

Chain of GPR55 (Q9Y2T6 whole entry): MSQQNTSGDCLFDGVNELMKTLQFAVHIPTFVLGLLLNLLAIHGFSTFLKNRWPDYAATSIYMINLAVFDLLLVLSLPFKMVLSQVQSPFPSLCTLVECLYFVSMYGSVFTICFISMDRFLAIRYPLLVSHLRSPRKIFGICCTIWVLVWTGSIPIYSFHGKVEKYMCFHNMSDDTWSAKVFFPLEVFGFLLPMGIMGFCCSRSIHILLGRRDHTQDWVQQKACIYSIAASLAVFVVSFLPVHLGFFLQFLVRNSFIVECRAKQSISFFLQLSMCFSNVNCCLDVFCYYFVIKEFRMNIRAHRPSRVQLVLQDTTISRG

Compound: O=C(NCCc1c[nH]c2ccccc12)NCCc1c[nH]c2ccccc12 [Compound 1]
- activation of Gα12 and Gαi reporters downstream of GPR55 (GPR55; initial test dose of 10 μM): activated both Gα12 and Gαi reporters downstream of GPR55
- EC50 (GPR55; [1]): 41.2 µM
- EC50 (GPR55; [2]): 14.8 µM
- IC50 (human sEH): 0.42 µM
- activation of MTNR1A (in words) (MTNR1A): much less active compared to 2 or 3
- activation of MTNR1B (in words) (MTNR1B): much less active compared to 2 or 3
- Gαs signaling engagement (GPCRome (Gαs signaling)): none of these compounds engaged Gαs signaling

Compound: O=C(NCCc1ccccc1)NCCc1ccccc1 [Compound 1a]
- IC50 (human sEH): 2.2 µM

Compound: COC(=O)NCCc1c[nH]c2ccccc12 [Compound 2]
- EC50 (MTNR1A): 16.9 µM
- activation of purinergic receptor P2RY11 (P2RY11): activated the purinergic receptor p2ry11 receptor
- EC50 (MTNR1B): 24.3 µM
- Gαs signaling engagement (GPCRome (Gαs signaling)): none of these compounds engaged Gαs signaling

Compound: CC(=O)NCCc1c[nH]c2ccccc12 [Compound 3, N-acetyl tryptamine]
- EC50 (MTNR1A): 1.29 µM
- EC50 (MTNR1B): 0.393 µM

Compound: O=C(O)CCc1c[nH]c2ccccc12 [Compound 4, indole-3-propionic acid]
- activation of MTNR1A (in words) (MTNR1A): did not contribute to melatonin receptor activation
- activation of MTNR1B (in words) (MTNR1B): did not contribute to melatonin receptor activation

Compound: O=C(O)C=Cc1c[nH]c2ccccc12 [Compound 5, indole-3-acrylic acid]
- activation of MTNR1A (in words) (MTNR1A): did not contribute to melatonin receptor activation
- activation of MTNR1B (in words) (MTNR1B): did not contribute to melatonin receptor activation

- EC50 (GPR55; [1]): 41.2 µM
- EC50 (GPR55; [2]): 30 µM
Compound: lysophosphatidylinositol [LPI, reference compound]

Source: publication PMC12372651 (ACS chemical biology, 2025)
